According to ChEMBL document CHEMBL4368882, “Synthesis and biological evaluation against Leishmania donovani of novel hybrid molecules containing indazole-based 2-pyrone scaffolds” (Medchemcomm, 2019):

Columns and labels:
Leishmania donovani [1] = experiment: Antileishmanial activity against Leishmania donovani MHOM/ET/67/HU3 intramacrophage amastigotes infected in mouse RAW264.7 cells after 48 hrs by SYBR green1 dye-based fluorescence assay; type: functional, organism-based; conditions: MHOM/ET/67/HU3, RAW264.7, 48 h
Outline: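 RAW 264.7 macrophages (2 × 10⁴ per well, 24 h preculture) infected with axenic amastigotes at 16:1 parasite:macrophage for 24 h. Extracellular parasites then removed. Two-fold serial dilutions from 100 μM maximum in DMEM complete medium for 48 h. Cells lysed in Direct PCR Lysis Reagent with 3 freeze–thaw cycles and proteinase K 50 μg mL⁻¹ at 55 °C overnight. Extract mixed with SYBR Green I.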

Leishmania donovani [2] = experiment: Antileishmanial activity against Leishmania donovani MHOM/ET/67/HU3 axenic amastigotes after 72 hrs by resazurin dye-based assay; type: functional, organism-based; conditions: MHOM/ET/67/HU3, 72 h
[3] = Cytotoxicity against mouse RAW264.7 cells after 48 hrs by resazurin dye-based assay; type: cell-based
Outline: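 RAW 264.7 cells seeded at 2 × 10⁴ per well in DMEM with 10% HIFBS and penicillin–streptomycin, 24 h preculture. Two-fold serial dilutions for 48 h at 37 °C, 5% CO₂. Resazurin (450 μM, 10 μL) added for 4 h in the dark, OD570/OD600 read. CC50 is the concentration reducing macrophage growth by 50%.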

[4] = Selectivity index, ratio of CC50 for mouse RAW264.7 cells to IC50 for Leishmania donovani MHOM/ET/67/HU3 intramacrophage amastigotes infected in mouse RAW264.7 cells; type: toxicity, cell-based; conditions: read-out: Ratio CC50/IC50
Outline: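 Ratio of the RAW 264.7 CC₅₀ to the intramacrophage amastigote IC₅₀, both measured in this work.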

Work on `CCn1nc(Cl)c2ccc(N/C(C)=C3\C(=O)C=C(C)OC3=O)cc21` yielded an IC50 (Leishmania donovani [1]) of 6.5 µM, an IC50 (Leishmania donovani [2]) of 11 µM and a CC50 at 48 h [3] of 6.23 µM. It also gave a selectivity ratio [4] of 0.96.
`CCn1ncc2cc(N/C(C)=C3\C(=O)C=C(C)OC3=O)ccc21` gave an IC50 (Leishmania donovani [1]) of over 100 µM, an IC50 (Leishmania donovani [2]) of over 100 µM and a CC50 at 48 h [3] of over 100 µM.
For `CC1=CC(=O)/C(=C(/C)Nc2ccc3c(Cl)nn(C)c3c2)C(=O)O1`, the IC50 (Leishmania donovani [1]) was over 100 µM, the IC50 (Leishmania donovani [2]) was over 100 µM and the CC50 at 48 h [3] was over 100 µM.
For `CC1=CC(=O)/C(=C(/C)Nc2ccc3c(Cl)nn(Cc4ccc(C)cc4)c3c2)C(=O)O1`, the IC50 (Leishmania donovani [1]) was 49.9 µM, the IC50 (Leishmania donovani [2]) was 62.6 µM and the CC50 at 48 h [3] was over 100 µM.
For `CC1=CC(=O)/C(=C(/C)Nc2ccc3c(cnn3C)c2)C(=O)O1`, the IC50 (Leishmania donovani [1]) was over 100 µM, the IC50 (Leishmania donovani [2]) was over 100 µM and the CC50 at 48 h [3] was over 100 µM.
`CCn1ncc2ccc(N/C(C)=C3\C(=O)C=C(C)OC3=O)cc21` gave an IC50 (Leishmania donovani [1]) of over 100 µM, an IC50 (Leishmania donovani [2]) of over 100 µM and a CC50 at 48 h [3] of over 100 µM.
In the case of `C=CCn1ncc2ccc(N/C(C)=C3\C(=O)C=C(C)OC3=O)cc21`, the IC50 (Leishmania donovani [1]) is reported as over 100 µM, the IC50 (Leishmania donovani [2]) is reported as over 100 µM and the CC50 at 48 h [3] is reported as over 100 µM.
Molecule `CC1=CC(=O)/C(=C(/C)Nc2ccc3c(Cl)n(C)nc3c2)C(=O)O1` has an IC50 (Leishmania donovani [1]) of 3.25 µM, an IC50 (Leishmania donovani [2]) of 11.9 µM and a CC50 at 48 h [3] of 6.26 µM. The selectivity ratio [4] was 1.92.
With `C=CCn1nc(Cl)c2ccc(N/C(C)=C3\C(=O)C=C(C)OC3=O)cc21` the IC50 (Leishmania donovani [1]) was over 100 µM, the IC50 (Leishmania donovani [2]) was over 100 µM and the CC50 at 48 h [3] was over 100 µM.
`C=CCn1ncc2cc(N/C(C)=C3\C(=O)C=C(C)OC3=O)ccc21` gave an IC50 (Leishmania donovani [1]) of over 100 µM, an IC50 (Leishmania donovani [2]) of over 100 µM and a CC50 at 48 h [3] of over 100 µM.
Work on `CC1=CC(=O)/C(=C(/C)Nc2ccc3c(Cl)n(Cc4ccc(C)cc4)nc3c2)C(=O)O1` yielded an IC50 (Leishmania donovani [1]) of over 100 µM, an IC50 (Leishmania donovani [2]) of over 100 µM and a CC50 at 48 h [3] of over 100 µM.
`C[C@@H]1[C@H](O)[C@@H](C)/C=C/C=C/C=C/C=C/C=C/C=C/C=C/[C@H](O[C@@H]2O[C@H](C)[C@@H](O)[C@H](N)[C@@H]2O)C[C@@H]2O[C@](O)(C[C@@H](O)C[C@@H](O)[C@H](O)CC[C@@H](O)C[C@@H](O)CC(=O)O[C@H]1C)C[C@H](O)[C@H]2C(=O)O` [AMPHOTERICIN B] showed an IC50 (Leishmania donovani [1]) of 0.115 µM and a CC50 at 48 h [3] of 4.23 µM.
With `CC1=CC(=O)/C(=C(/C)Nc2ccc3cn(Cc4ccc(C)cc4)nc3c2)C(=O)O1` the IC50 (Leishmania donovani [1]) was 57.4 µM, the IC50 (Leishmania donovani [2]) was 49.6 µM and the CC50 at 48 h [3] was over 100 µM.
For `CC1=CC(=O)/C(=C(/C)Nc2ccc3nn(C)cc3c2)C(=O)O1`, the IC50 (Leishmania donovani [1]) was over 100 µM, the IC50 (Leishmania donovani [2]) was over 100 µM and the CC50 at 48 h [3] was over 100 µM.
Molecule `C=CCn1cc2ccc(N/C(C)=C3\C(=O)C=C(C)OC3=O)cc2n1` has an IC50 (Leishmania donovani [1]) of over 100 µM, an IC50 (Leishmania donovani [2]) of over 100 µM and a CC50 at 48 h [3] of over 100 µM.
Work on `CC1=CC(=O)/C(=C(/C)Nc2ccc3cnn(C)c3c2)C(=O)O1` yielded an IC50 (Leishmania donovani [1]) of over 100 µM, an IC50 (Leishmania donovani [2]) of over 100 µM and a CC50 at 48 h [3] of over 100 µM.
`CC1=CC(=O)/C(=C(/C)Nc2ccc3cnn(Cc4ccc(C)cc4)c3c2)C(=O)O1` gave an IC50 (Leishmania donovani [1]) of over 100 µM, an IC50 (Leishmania donovani [2]) of over 100 µM and a CC50 at 48 h [3] of over 100 µM.
`CCn1nc2cc(N/C(C)=C3\C(=O)C=C(C)OC3=O)ccc2c1Cl` showed an IC50 (Leishmania donovani [1]) of 2.25 µM, an IC50 (Leishmania donovani [2]) of 2.48 µM and a CC50 at 48 h [3] of 6.25 µM. For the same molecule, the selectivity ratio [4] was 2.77.
Work on `CCn1cc2cc(N/C(C)=C3\C(=O)C=C(C)OC3=O)ccc2n1` yielded an IC50 (Leishmania donovani [1]) of over 100 µM, an IC50 (Leishmania donovani [2]) of over 100 µM and a CC50 at 48 h [3] of over 100 µM.
With `CCn1cc2ccc(N/C(C)=C3\C(=O)C=C(C)OC3=O)cc2n1` the IC50 (Leishmania donovani [1]) was over 100 µM, the IC50 (Leishmania donovani [2]) was over 100 µM and the CC50 at 48 h [3] was over 100 µM.
